Assay results as given in ChEMBL document CHEMBL2331228, “Synthesis and insight into the structure-activity relationships of chalcones as antimalarial agents” (J Med Chem, 2013).
Values after ≈ are worked out from the molar mass of the structure shown. Active and inactive are the calls of the source. No cut-off for these calls is given here.

What was measured:
[1] = test system: Plasmodium falciparum; assay: Antimalarial activity against Plasmodium falciparum; format: functional
[2] = test system: Plasmodium falciparum; assay: Antimalarial activity against schizont stage of chloroquine-sensitive Plasmodium falciparum 3D7 after more than 40 hrs by Giemsa staining-based light microscopic analysis; format: functional; conditions: 3D7, 40 h
In short: (§1)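 Ring stages (5% D-sorbitol synchronized) of 3D7 were grown in RPMI with 10% FBS, gentamycin and Fungizone at 37 °C under CO2. They were exposed in duplicate to compound (DMSO stock, 5 mg/mL) at 2, 10 and 50 μg/mL, with 3% cell suspension and 1% parasitized cells, for >40 h. Giemsa-stained thin smears were counted for schizonts. MIC is the lowest concentration giving 100% inhibition of schizont maturation.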

[3] = test system: Plasmodium falciparum; assay: Antimalarial activity against schizont stage of chloroquine-sensitive Plasmodium falciparum 3D7 assessed as reduction in parasitemia at 10 ug/ml after more than 40 hrs by Giemsa staining-based light microscopy; format: functional; set-up: scale not given: the % may be the effect or the level left; in short: as §1
[4] = test system: Plasmodium falciparum; assay: Activation of Plasmodium falciparum recombinant Falcipain-3 using Z-LR-AMC as substrate at high concentration after 30 mins by microplate reader analysis
[5] = Inhibition of Plasmodium falciparum recombinant Falcipain-2 using Z-LR-AMC as substrate after 30 mins by microplate reader analysis
[6] = test system: Plasmodium falciparum; assay: Inhibition of Plasmodium falciparum recombinant Falcipain-3 using Z-LR-AMC as substrate at low concentration after 30 mins by microplate reader analysis
[7] = test system: Plasmodium yoelii; assay: Antimalarial activity against chloroquine-resistant Plasmodium yoelii N-67 infected in Swiss mouse assessed as mean survival time of host at 50 mg/kg/day, ip administered for 3 days (reference value: 9.20 +/- 0.44 days); format: functional; conditions: route intraperitoneal
[8] = test system: Plasmodium yoelii; assay: Antimalarial activity against chloroquine-resistant Plasmodium yoelii N-67 infected in Swiss mouse assessed as reduction in parasitemia at 50 mg/kg/day, ip administered for 3 days measured on day 4 relative to control; format: functional; set-up: scale not given: the % may be the effect or the level left; conditions: route intraperitoneal
[9] = Selectivity index, ratio of CC50 for african green monkey Vero C1008 cells to IC50 for Plasmodium falciparum 3D7; format: functional
In short: (§2)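 SI = CC50 (Vero, 72 h MTT) / IC50. IC50 comes from a 72 h SYBR Green I fluorescence assay: seven 2-fold dilutions in duplicate, 2% cell suspension at 0.8% parasitemia, and Logit regression of the dose-response.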

[10] = Selectivity index, ratio of CC50 for african green monkey Vero C1008 cells to IC50 for Plasmodium falciparum K1; format: functional; in short: as §2
[11] = Cytotoxicity against african green monkey Vero C1008 cells after 72 hrs by MTT assay; format: cell-based; conditions: chlorocebus sabaeus
In short: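 Vero (C1008) cells were incubated with dilutions of compound for 72 h and read by MTT. CC50 was obtained by nonlinear regression.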

[12] = test system: Plasmodium falciparum; assay: Resistance ratio of IC5O for Plasmodium falciparum K1 to IC50 for Plasmodium falciparum 3D7; format: functional
In short: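 Ratio of K1 IC50 to 3D7 IC50. Both come from the 72 h SYBR Green I fluorescence assay: seven 2-fold dilutions in duplicate, 0.8% parasitemia, IC50 by logit regression.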

[13] = test system: Plasmodium falciparum; assay: Antimalarial activity against chloroquine-resistant Plasmodium falciparum K1 after 72 hrs by SYBR Green I-based fluorescence assay; format: functional, organism-based; conditions: K1, 72 h
In short: (§3)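 Parasites cultured in RPMI with 10% FBS, gentamycin and Fungizone (pH 7.2) at 37 °C in CO2. Compounds from DMSO stock (5 mg/mL). Seven 2-fold serial dilutions, duplicate wells. Cells added at 2% hematocrit, 0.8% parasitemia; uninfected-cell wells kept as background. After 72 h, lysis buffer with SYBR Green I, 1 h at 37 °C, fluorescence read. IC50 by logit regression of dose-response.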

[14] = test system: Plasmodium falciparum; assay: Antimalarial activity against schizont stage of chloroquine-sensitive Plasmodium falciparum 3D7 after 72 hrs by SYBR Green I-based fluorescence assay; format: functional, organism-based; conditions: 3D7, 72 h; in short: as §3
[15] = test system: Plasmodium yoelii; assay: Antimalarial activity against chloroquine-resistant Plasmodium yoelii N-67 infected in Swiss mouse assessed as mean survival time at 3 mg/kg/day, im administered for 3 days (reference value: 9.20 +/- 0.44 days); format: functional; conditions: route intramuscular
[16] = test system: Plasmodium yoelii; assay: Antimalarial activity against chloroquine-resistant Plasmodium yoelii N-67 infected in Swiss mouse assessed as reduction in parasitemia at 3 mg/kg/day, im administered for 3 days measured on day 4 relative to control; format: functional; set-up: scale not given: the % may be the effect or the level left; conditions: route intramuscular
[17] = Mean residence time in Sprague-Dawley rat at 50 mg/kg, po by LC-MS/MS analysis; format: ADME, organism-based; set-up: dose 50 mg/kg, route oral; conditions: in vivo
In short: (§4)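 Male Sprague-Dawley rats (n = 5, 220−240 g), single oral dose 50 mg/kg. Plasma stored at −70 °C, processed by acetonitrile protein precipitation, and analysed by LC-MS/MS with QC samples among calibrators.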

[18] = Apparent oral volume of distribution in Sprague-Dawley rat at 50 mg/kg by LC-MS/MS analysis; format: ADME, organism-based; set-up: dose 50 mg/kg, route oral; conditions: in vivo; in short: as §4
[19] = Apparent oral clearance in Sprague-Dawley rat at 50 mg/kg by LC-MS/MS analysis; format: ADME, organism-based; set-up: dose 50 mg/kg, route oral; conditions: in vivo; in short: as §4
[20] = Elimination half life in Sprague-Dawley rat at 50 mg/kg, po by LC-MS/MS analysis; format: ADME, organism-based; set-up: dose 50 mg/kg, route oral; conditions: in vivo, read-out: beta t1/2 (converted); in short: as §4
[21] = Tmax in Sprague-Dawley rat at 50 mg/kg, po by LC-MS/MS analysis; format: ADME, organism-based; set-up: dose 50 mg/kg, route oral; conditions: in vivo; in short: as §4
[22] = Cmax in Sprague-Dawley rat at 50 mg/kg, po by LC-MS/MS analysis; format: ADME, organism-based; set-up: dose 50 mg/kg, route oral; conditions: in vivo; in short: as §4
[23] = AUC (0 to t) in Sprague-Dawley rat at 50 mg/kg, po by LC-MS/MS analysis; format: ADME, organism-based; set-up: dose 50 mg/kg, route oral; conditions: plasma; in short: as §4
[24] = test system: Plasmodium yoelii; assay: Antimalarial activity against chloroquine-resistant Plasmodium yoelii N-67 infected in Swiss mouse assessed as mean survival time at 50 mg/kg/day, po administered for 3 days (reference value: 9.20 +/- 0.44 days); format: functional
[25] = test system: Plasmodium yoelii; assay: Antimalarial activity against chloroquine-resistant Plasmodium yoelii N-67 infected in Swiss mouse assessed as reduction in parasitemia at 50 mg/kg/day, po administered for 3 days measured on day 4 relative to control; format: functional; set-up: scale not given: the % may be the effect or the level left

SMILES | MIC [2] [µM] | Activity [3] [%] | Ratio CC50/IC50 [9] | Ratio CC50/IC50 [10] | CC50 at 72 h [11] [nM] | Ratio IC50 [12] | IC50 [14] [nM] | other results
CC(C)=CCc1cc(C(=O)/C=C/c2ccc(O)cc2)c(O)c(CC=C(C)C)c1O [MEDICAGENIN] | 5.1 (≈ 2 µg/mL) |  |  |  |  |  |  | MIC [1]: 5.1 µM (≈ 2 µg/mL)
CC(C)=CCC1=C/C(=C(O)\C=C\c2ccc(O)cc2)C(=O)C(CC=C(C)C)(CC=C(C)C)C1=O [MUNCHIWARIN] |  |  |  |  |  |  |  | MIC [1]: 4.34 µM (≈ 2 µg/mL)
CC(C)=CCCC1(C)C=Cc2c(ccc(C(=O)/C=C/c3ccc(O)c(C=O)c3)c2O)O1 (configuration not stated) | 0.59 (≈ 0.247 µg/mL) |  | 79 | 9 | 9900 | 8.7 | 125 | Activity [4]: Active; IC50 [5]: 5500 nM; inhibition [6]: Active; MST [7]: 12.33 days; Activity [8]: 89%; IC50 [13]: 1090 nM
CCO[C@H]1O[C@@H]2O[C@@]3(C)CC[C@H]4[C@H](C)CC[C@@H]([C@H]1C)[C@@]24OO3 [ARTEMOTIL] |  |  | 98720 | 124857 | 136000 | 0.79 | 1.37 | MST [15]: >28 days; Activity [16]: 100%
CC(C)=CCCC1(C)C=Cc2c(O)c(C(=O)/C=C/c3cc(C=O)ccc3O)cc(CC=C(C)C)c2O1 (configuration not stated) | 0.25 (≈ 0.122 µg/mL) |  | 1210 | 242 | 88600 | 5 | 73.2 | MST [7]: 12.6 days; Activity [8]: 71%; IC50 [13]: 366 nM
CC(C)=CCCC1(C)C=Cc2c(ccc(C(=O)/C=C/c3cc(C=O)ccc3O)c2O)O1 (configuration not stated) | 1.19 (≈ 0.498 µg/mL) |  | 64 | 23.7 | 22200 | 2.6 | 347 | Activity [4]: Active; IC50 [5]: 13500 nM; inhibition [6]: inactive; MRT [17]: 3.89 h; Vd/F [18]: 433 L/kg; CL/F [19]: 2140 mL/min/kg; half-life [20]: 2.32 h; Tmax [21]: 3 h; Cmax [22]: 78.3 ng/mL; AUC(0-t) [23]: 389 ng·h/mL; MST [24]: 9.2 days; MST [7]: 17.4 days; Activity [25]: 23%; Activity [8]: 98%; IC50 [13]: 935 nM

Further lines, with some results ahead:

MIC [2] [µM] | SMILES | Activity [3] [%] | Ratio CC50/IC50 [9] | Ratio CC50/IC50 [10] | CC50 at 72 h [11] [nM] | Ratio IC50 [12] | IC50 [14] [nM] | other results
> 29.1 | CC1(C)CCc2cc(C(=O)/C=C/c3ccc(F)c(F)c3)c(O)cc2O1 | <100 |  |  |  |  |  | 
> 28.5 | CN(C)c1ccc(/C=C/C(=O)c2ccc3c(c2O)CCC(C)(C)O3)cc1 | <100 |  |  |  |  |  | 
> 28.3 | CC1(C)CCc2cc(C(=O)/C=C/c3ccc([N+](=O)[O-])cc3)c(O)cc2O1 | <100 |  |  |  |  |  | 
> 26.6 | CC1(C)CCc2cc(C(=O)/C=C/c3ccc(Cl)c(Cl)c3)c(O)cc2O1 | <100 |  |  |  |  |  | 
> 28.2 | CC1(C)CCc2cc(C(=O)/C=C/c3cccc([N+](=O)[O-])c3)c(O)cc2O1 | <100 |  |  |  |  |  | 
